Assay outcomes (PubChem BioAssay)
The list is not random: actives were taken first. Their share in the collection is about 3.5%.
PREPL inh: inhibits the human prolyl oligopeptidase-like enzyme | 320,000 tested, 0.68% active | AID 2751 | recombinant PREPL, fluorescence polarization activity-based probe | inhibition, % at 5.96 µM; in the data active = inhibition above about 43%
PAFAH1B2 inh: blocks human PAF acetylhydrolase 1b catalytic subunit 2 | P68402 | recombinant PAFAH1B2, FP-rhodamine activity probe, fluorescence polarization | inhibition, % at 3.39 µM | 340,000 tested, 1.2% active;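 active = inhibition above the mean of all tested compounds plus 3 SD, cut at about 24% in these data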
Target sequence (P68402 whole entry, looked up): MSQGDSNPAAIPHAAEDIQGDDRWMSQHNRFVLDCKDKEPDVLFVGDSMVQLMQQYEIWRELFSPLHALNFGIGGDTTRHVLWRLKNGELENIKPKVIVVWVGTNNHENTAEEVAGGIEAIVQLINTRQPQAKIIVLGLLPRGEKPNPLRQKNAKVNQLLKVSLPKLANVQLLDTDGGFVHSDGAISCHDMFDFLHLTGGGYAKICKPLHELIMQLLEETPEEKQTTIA
PAFAH1B3 inh: blocks human PAF acetylhydrolase 1B catalytic subunit 3. AID 492972. recombinant PAFAH1B3, FP-rhodamine probe, fluorescence polarization. inhibition, % at 3.39 µM. 340,000 tested, 0.28% active. Q15102;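 active = inhibition above the screen-wide average of all tested compounds plus 3 SD, cut at about 25% in these data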
Target sequence (Q15102 whole entry, looked up): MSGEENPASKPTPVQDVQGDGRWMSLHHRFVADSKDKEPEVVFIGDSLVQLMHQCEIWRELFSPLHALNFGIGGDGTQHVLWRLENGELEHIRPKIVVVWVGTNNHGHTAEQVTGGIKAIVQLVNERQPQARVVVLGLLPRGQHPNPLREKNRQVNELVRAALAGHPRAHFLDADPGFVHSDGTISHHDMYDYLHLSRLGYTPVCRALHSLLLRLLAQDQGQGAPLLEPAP
pPAFAH FP inh: pPAFAH (human) enzyme inhibition. recombinant pPAFAH, FP-rhodamine probe fluorescence polarization. Q13093. inhibition, % at 3.39 µM. 330,000 tested, 1.5% active;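 active = inhibition above the mean inhibition across the screen plus 3 SD, cut at about 25% in these data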;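 note: inhibitors block binding of the rhodamine activity-based probe so polarization drops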
PAFAH2 FP inh: PAFAH2 (human) inhibition; recombinant PAFAH2, FP-rhodamine activity probe, fluorescence polarization; 340,000 tested, 0.99% active; inhibition, % at 3.39 µM; Q99487; AID 492956;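 active = inhibition above the mean over all tested compounds plus 3 SD, cut at about 30% in these data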;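 note: inhibitors block probe labeling of enzyme so polarization drops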
Apaf-1 inh: inhibitors of human Apaf-1 apoptosome | O14727 | reconstituted apoptosome caspase-3 activity, DEVD-Rh110 fluorescence | inhibition, % at 20 µM | 330,000 tested, 0.71% active | AID 489030; active = inhibition of at least 40% at 20 µM
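detection = Rh110 fluorescence intensity | test system = biochemical Apaf-1 apoptosome reconstitution | also added = cytochrome c and DEVD-Rh110 substrate | schedule = 30 min plus 50 min, RT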
PAFAH2 confirm: PAFAH2 (human) inhibition, confirmed; shares compounds with PAFAH2 FP inh; recombinant PAFAH2, FP-rhodamine activity probe, fluorescence polarization; inhibition, % at 3.39 µM; 2,300 tested, 65% active;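 active = mean inhibition over three repeats above a set limit taken from the earlier primary screen, cut at about 30% in these data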;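 note: inhibitor blocks binding of rhodamine activity probe so polarization falls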
A number is an active result; . = inactive; / = no result shown.

SMILES	PREPL inh	PAFAH1B2 inh	PAFAH1B3 inh	pPAFAH FP inh	PAFAH2 FP inh	Apaf-1 inh	PAFAH2 confirm
CSCCC(NC(=O)CCC(=O)OCC(=O)[C@@]1(O)CCC2[C@@H]3CCC4=CC(=O)C=C[C@]4(C)C3[C@@H](O)C[C@@]21C)C(=O)O (some centres undefined)	.	.	.	.	.	.	/
Cc1ccc(-c2nn(CCC#N)cc2C=C(C#N)C#N)cc1	.	.	.	.	.	.	/
C=CCSC1=N/C(=C\c2cc(OC)c3c(c2)OCO3)C(=O)S1	.	.	.	.	42	.	43
Cc1ccc(C(=O)OCC(=O)NCCNC(=O)COC(=O)c2ccc(C)s2)s1	.	.	.	.	.	.	/
COc1ccc(C(=O)OCC(=O)NCC2CCCCC2)cc1F	/	.	.	/	85	.	72
COc1ccc(CCn2c(N)c(S(=O)(=O)c3cccs3)c3nc4ccccc4nc32)cc1OC	.	.	.	.	.	.	/
O=C(C1=C[C@H](c2ccc(C(F)(F)F)cc2)C[C@H](OCCCCO)O1)N1CCN(Cc2ccccc2)CC1	.	.	.	.	.	.	/
CC(C)(CNc1ccc([N+](=O)[O-])cc1Cl)N1CCOCC1	.	.	.	.	.	.	/
COc1ccc(/C=C/C(=O)OCC(=O)Nc2ccc3c(c2)OCO3)cc1	.	.	.	.	70	.	69
Cc1c(Cl)cnc(NC(=O)COC(=O)c2ccc3c(c2)OCO3)c1Cl	.	.	.	.	50	.	30
NC(=O)c1c(NC(=O)c2ccccc2)sc2c1CCN(Cc1ccccc1)C2	.	.	.	.	.	.	/
N#C/C(=C(\O)Cc1ccccc1)c1nc2ccccc2[nH]1	.	.	.	.	.	.	/
C/C=C/C(=O)OCC(=O)Nc1ccc(SC(F)F)cc1	.	.	.	.	56	.	48
CN(C(=O)COC(=O)COc1ccc(Cl)cc1Cl)c1c(N)n(Cc2ccccc2)c(=O)[nH]c1=O	.	.	.	.	.	.	/
O=C(COC(=O)c1cccc(S(=O)(=O)N2CCCC2)c1)Nc1ccccc1C(F)(F)F	/	.	.	/	45	.	40
COc1ccc(CCNC(=O)C2CCN(C(=O)c3ccc(Cl)cc3)CC2)cc1OC	.	.	.	.	.	.	/
CCCCCCCNC(=O)C1(CC2CC(c3cccc(Br)c3)=NO2)CCN(C(=O)Cc2ccc(F)cc2)CC1 (centres undefined)	.	.	.	.	.	.	/
Cc1ccc(S(=O)(=O)N(C)C)cc1NC(=S)N1CCN(Cc2ccc3c(c2)OCO3)CC1	.	.	.	.	.	.	/
CCCCCCC(c1c(C)n(C)n(-c2ccccc2)c1=O)c1c(C)n(C)n(-c2ccccc2)c1=O	.	.	.	.	70	.	70
Cc1cc(C(=O)OCC(=O)Nc2ccccc2C#N)c(C)o1	/	.	.	/	43	.	32
O=C(O/N=C1\CCCc2ccccc21)c1cccc(Cl)c1	.	.	.	.	.	.	/
Cc1ccc(C=C2C(=O)c3ccccc3C2=O)o1	.	.	.	.	.	.	/
O=C(OCc1nc2ccccc2[nH]1)C12CC3CC(CC(C3)C1)C2	.	.	.	.	57	.	49
Cc1ccc(-c2nc(CSCC(=O)N3CCN(C(=O)c4ccco4)CC3)c(C)o2)cc1	.	.	.	.	.	.	/
O=C(COC(=O)c1cccc(S(=O)(=O)N2CCOCC2)c1)Nc1ncc(Cl)cc1Cl	.	.	.	.	35	.	.
SMILES	PREPL inh	PAFAH1B2 inh	PAFAH1B3 inh	pPAFAH FP inh	PAFAH2 FP inh	Apaf-1 inh	PAFAH2 confirm
O=C(N/N=C/C1=C(N2CCOCC2)C(=C\c2ccccc2)/CC1)Nc1ccccc1	.	.	.	.	.	.	/
COc1cc(C(=O)OCC(=O)Nc2ccc(C(C)=O)cc2)ccc1OCC(=O)N1CCOCC1	.	.	.	.	61	.	58
O=C(C[C@H]1C[C@H](C(=O)N2CCOCC2)[C@@]2(CCC3CCCC3)c3[nH]c4cc(-c5ccco5)ccc4c3CCN2C1=O)NCCN1CCOCC1	/	.	.	.	.	.	/
O=c1oc(-c2ccco2)nc2sc3c(c12)CCCC3	72	.	.	.	72	.	63
Cc1cccc(Nc2nc(N)c([N+](=O)[O-])c(NCCO)n2)c1	.	.	.	.	.	.	/
CC(=O)Oc1ccc(/C=C/c2nc3ccccc3c(=O)o2)cc1	.	.	.	.	50	.	57
O=C(COC(=O)c1ccc(CN2CCCC2=O)cc1)Nc1ccc(F)cc1	.	.	.	.	85	.	86
